Laboratory results from ChEMBL document CHEMBL1132199, “Carboxy-substituted cinnamides: a novel series of potent, orally active LTB4 receptor antagonists” (J Med Chem, 1999).

What was measured:
Leukotriene B4 receptor [1] = molecular target: T1, Leukotriene B4 receptor (Homo sapiens, UniProt Q9NPC1+Q15722); experiment: In vitro leukotriene B4 receptor binding potency determined by displacement of [3H]- LTB4 from human neutrophils (PMNs)
How it was run: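 Intact human neutrophils from citrated venous blood (HESPAN sedimentation, Ficoll-Paque, hypotonic lysis), 3 × 10⁶ cells in HBSS with 0.5 nM [³H]LTB₄ and compound, 20 min at 0 °C. Bound label collected by filtration, filters washed with ice-cold HBSS, then scintillation-counted. Nonspecific binding taken with 300 nM LTB₄. Compound stocks 10 mM in DMSO, final DMSO 0.35%.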

Leukotriene B4 receptor [2] = molecular target: T1, Leukotriene B4 receptor; experiment: LTB4 receptor antagonistic activity as inhibition of LTB4-induced [Ca2+] release from human PMNs; assay type: functional
How it was run: (§1)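 Human neutrophils from citrated venous blood (HESPAN sedimentation, centrifugal elutriation) loaded with 0.2 μM Fura-2 AM for 30 min at 37 °C, then held at 2 × 10⁶ cells/mL. Ca²⁺ and Mg²⁺ added back at 37 °C; compound given 40 s before 1 nM LTB₄; fluorescence change followed. Ki = IC50/(1 + [LTB₄]/EC50 of LTB₄). Final DMSO 0.35%.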

Mus musculus [3] = experiment: Inhibition of Arachidonic acid (AA)-induced ear edema was determined at dosing of 0.5 hr challenge; expressed as myeloperoxide activity (MPO) at 0.1 mg/kg; 21/15; assay type: functional
Mus musculus [4] = experiment: Inhibition of Arachidonic acid (AA)-induced ear edema was determined at dosing of 0.5 hr challenge; expressed as myeloperoxide activity (MPO) at 1 mg/kg; 24/24; assay type: functional
Mus musculus [5] = experiment: Inhibition of Arachidonic acid (AA)-induced ear edema was determined at dosing of 0.5 h challenge; expressed as myeloperoxide activity (MPO) at 3 mg/kg; 39/58; assay type: functional
Mus musculus [6] = experiment: Inhibition of Arachidonic acid (AA)-induced ear edema was determined at dosing of 17 hr challenge; expressed as myeloperoxide activity (MPO) at 10 mg/kg; 40/55; assay type: functional
Mus musculus [7] = experiment: Inhibition of Arachidonic acid (AA)-induced ear edema was determined at dosing of 17 hr challenge; expressed as myeloperoxide activity (MPO) at 3 mg/kg; 25/12; assay type: functional
Mus musculus [8] = experiment: Inhibition of Arachidonic acid (AA)-induced ear edema was determined at dosing of 17 hr challenge; expressed as myeloperoxide activity (MPO) at 10 mg/kg; 1/1; assay type: functional
Mus musculus [9] = experiment: Inhibition of Arachidonic acid (AA)-induced ear edema was determined at dosing of 17 hr challenge; expressed as myeloperoxide activity (MPO) at 10 mg/kg; 27/0; assay type: functional
Mus musculus [10] = experiment: Inhibition of Arachidonic acid (AA)-induced ear edema was determined at dosing of 0.5 h challenge; expressed as myeloperoxide activity (MPO) at 1 mg/kg; 32/38; assay type: functional
Mus musculus [11] = experiment: Inhibition of Arachidonic acid (AA)-induced ear edema was determined at dosing of 0.5 hr challenge; expressed as myeloperoxide activity (MPO) at 3 mg/kg; 45/53; assay type: functional
Mus musculus [12] = experiment: Inhibition of Arachidonic acid (AA)-induced ear edema was determined at dosing of 17 hr challenge; expressed as myeloperoxide activity (MPO) at 10 mg/kg; 59/67; assay type: functional
Mus musculus [13] = experiment: Inhibition of Arachidonic acid (AA)-induced ear edema was determined at dosing of 17 hr challenge; expressed as myeloperoxide activity (MPO) at 3 mg/kg; 44/53; assay type: functional
Mus musculus [14] = experiment: Inhibition of Arachidonic acid (AA)-induced ear edema was determined at dosing of 17 hr challenge; expressed as myeloperoxide activity (MPO) at 10 mg/kg; 46/54; assay type: functional
Mus musculus [15] = experiment: Inhibition of Arachidonic acid (AA)-induced ear edema was determined at dosing of 0.5 hr challenge; expressed as myeloperoxide activity (MPO) at 3 mg/kg; 52/58; assay type: functional
Mus musculus [16] = experiment: Inhibition of Arachidonic acid (AA)-induced ear edema was determined at dosing of 0.5 hr challenge; expressed as myeloperoxide activity (MPO) at 1 mg/kg; 26/32; assay type: functional
Mus musculus [17] = experiment: Inhibition of Arachidonic acid (AA)-induced ear edema was determined at dosing of 17 hr challenge; expressed as myeloperoxide activity (MPO) at 3 mg/kg; 34/15; assay type: functional
Mus musculus [18] = experiment: Inhibition of Arachidonic acid (AA)-induced ear edema was determined at dosing of 17 hr challenge; expressed as myeloperoxide activity (MPO) at 10 mg/kg; 0/0; assay type: functional
Mus musculus [19] = experiment: Inhibition of Arachidonic acid (AA)-induced ear edema was determined at dosing of 0.5 hr challenge; expressed as myeloperoxide activity (MPO) at 1 mg/kg; 50/67; assay type: functional
Mus musculus [20] = experiment: Inhibition of Arachidonic acid (AA)-induced ear edema was determined at dosing of 0.5 hr challenge; expressed as myeloperoxide activity (MPO) at 3 mg/kg; 56/71; assay type: functional
Mus musculus [21] = experiment: Inhibition of Arachidonic acid (AA)-induced ear edema was determined at dosing of 0.5 hr challenge; expressed as myeloperoxide activity (MPO) at 0.1 mg/kg; 41/49; assay type: functional
Mus musculus [22] = experiment: Inhibition of Arachidonic acid (AA)-induced ear edema was determined at dosing of 17 hr challenge; expressed as myeloperoxide activity (MPO) at 10 mg/kg; 27/31; assay type: functional
Mus musculus [23] = experiment: Inhibition of Arachidonic acid (AA)-induced ear edema was determined at dosing of 0.5 hr AA challenge; expressed as myeloperoxide activity (MPO) at 1 mg/kg; 14/0; assay type: functional
Mus musculus [24] = experiment: Inhibition of Arachidonic acid (AA)-induced ear edema was determined at dosing of) 17 hr challenge; expressed as myeloperoxide activity (MPO) at 10 mg/kg; 33/2; assay type: functional
Mus musculus [25] = experiment: Inhibition of Arachidonic acid (AA)-induced ear edema was determined at dosing of 17 hr challenge; expressed as myeloperoxide activity (MPO) at 10 mg/kg; 19/30; assay type: functional
[26] = molecular target: Leukotriene B4 receptor 1 (Homo sapiens, UniProt Q15722); experiment: Leukotriene B4 receptor antagonistic activity was measured by the inhibition of LTB4 induced [Ca2+] release from human PMNs; assay type: functional; how it was run: as §1
Chain of Leukotriene B4 receptor 1 (Q15722 whole entry): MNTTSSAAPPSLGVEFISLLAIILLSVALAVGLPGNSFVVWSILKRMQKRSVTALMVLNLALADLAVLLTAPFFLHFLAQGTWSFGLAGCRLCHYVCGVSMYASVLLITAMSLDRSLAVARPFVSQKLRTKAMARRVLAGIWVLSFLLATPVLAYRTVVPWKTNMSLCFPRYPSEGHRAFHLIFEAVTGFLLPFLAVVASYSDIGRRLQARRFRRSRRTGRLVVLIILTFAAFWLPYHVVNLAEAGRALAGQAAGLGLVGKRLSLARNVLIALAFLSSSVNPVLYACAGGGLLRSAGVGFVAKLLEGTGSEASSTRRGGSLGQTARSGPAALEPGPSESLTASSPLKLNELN

Mus musculus [27] = experiment: Inhibition of Arachidonic acid (AA)-induced ear edema was determined at dosing of 0.5 h challenge; expressed as myeloperoxide activity (MPO) at 1 mg/kg; 41/41; assay type: functional
Mus musculus [28] = experiment: Inhibition of Arachidonic acid (AA)-induced ear edema was determined at dosing of 17 h challenge; expressed as myeloperoxide activity (MPO) at 10 mg/kg; 55/55; assay type: functional
Mus musculus [29] = experiment: Inhibition of Arachidonic acid (AA)-induced ear edema was determined at dosing of 17 hr challenge; expressed as myeloperoxide activity (MPO) at 3 mg/kg; 29/26; assay type: functional

Row | SMILES | IC50 (Leukotriene B4 receptor [1]) [nM] | Ki (Leukotriene B4 receptor [2]) [nM] | further results
1 | CCN(CC)C(=O)CC(C)c1ccc(OC(C)c2ccccc2)cc1 (stereo not drawn) | 4300 |  | 
2 | CCN(CC)C(=O)/C=C(\C)c1ccc(OCc2c(F)cccc2F)c(CC(=O)O)c1 | 87 | 22 | Punch weight/MPO activity (Mus musculus [10]): <32; Punch weight/MPO activity (Mus musculus [11]): <45; Punch weight/MPO activity (Mus musculus [12]): <59; Punch weight/MPO activity (Mus musculus [13]): 44
3 | CCN(CC)C(=O)/C=C(\C)c1ccc(OCc2c(F)cccc2F)c(OCC(=O)O)c1 | 56 | 18 | Punch weight/MPO activity (Mus musculus [14]): <46; Punch weight/MPO activity (Mus musculus [15]): <52; Punch weight/MPO activity (Mus musculus [16]): <26; Punch weight/MPO activity (Mus musculus [17]): <34
4 | CCN(CC)C(=O)/C=C(\C)c1ccc(OCc2c(Cl)cccc2Cl)c(OCC(=O)O)c1 | 31 | 14 | Punch weight/MPO activity (Mus musculus [18]): 0
5 | C/C(=C\C(=O)N1CCCCC1)c1ccc(OC(C)c2ccccc2)cc1 (stereo not drawn) | 5800 |  | 
6 | CCCN(CCC)C(=O)/C=C(\C)c1ccc(OC(C)c2ccccc2)cc1 (stereo not drawn) | 1400 |  | 
7 | CCN(CC)C(=O)/C=C(\C)c1ccc(OCc2ccccc2Cl)c(OCC(=O)O)c1 | 67 | 16 | Punch weight/MPO activity (Mus musculus [24]): <33
8 | CCN(CC)C(=O)/C=C(\C)c1ccc(-c2ccccc2)cc1 | > 10000 |  | 
9 | CCN(CC)C(=O)/C=C(\C)c1ccc(OC(C)C)cc1 | > 10000 |  | 
10 | COc1ccc(C(=O)O)cc1NC(=O)/C=C(\C)c1ccc(OC(C)c2ccccc2)cc1 (stereo not drawn) | > 10000 |  | 
11 | CCN(CC)C(=O)/C=C(\C)c1ccc(OCc2ccccc2)cc1 | 7900 |  | 
12 | CCNC(=O)/C=C(\C)c1ccc(OC(C)c2ccccc2)cc1 (stereo not drawn) | 2000 |  | 
13 | CCN(CC)C(=O)/C=C/c1ccc(OC(C)c2ccccc2)cc1 (stereo not drawn) | 1600 |  | 
14 | C/C(=C\C(=O)N(C)C)c1ccc(OC(C)c2ccccc2)cc1 (stereo not drawn) | 2100 |  | 
15 | C/C(=C\C(=O)N(C(C)C)C(C)C)c1ccc(OC(C)c2ccccc2)cc1 (stereo not drawn) | 1100 |  | 

The next lines start with results.

Row | IC50 (Leukotriene B4 receptor [1]) [nM] | Ki (Leukotriene B4 receptor [2]) [nM] | SMILES | further results
16 | 2400 |  | CCN(CC)C(=O)/C=C(\C)c1ccc(Oc2ccccc2)c(OCC(=O)O)c1 | 
17 | 128 | 81 | CCN(CC)C(=O)/C=C(\C)c1ccc(OC(C)c2ccccc2)c(OCCC(=O)O)c1 (stereo not drawn) | Punch weight/MPO activity (Mus musculus [3]): 21; Punch weight/MPO activity (Mus musculus [4]): <24; Punch weight/MPO activity (Mus musculus [5]): <39; Punch weight/MPO activity (Mus musculus [6]): <40; Punch weight/MPO activity (Mus musculus [7]): <25
18 | 34 | 26 | CCN(CC)C(=O)/C=C(\C)c1ccc(SCc2ccccc2)c(OCC(=O)O)c1 | Punch weight/MPO activity (Mus musculus [8]): 1
19 | 56 | 7.7 | CCN(CC)C(=O)/C=C(\C)c1ccc(CCc2ccccc2)c(OCC(=O)O)c1 | Punch weight/MPO activity (Mus musculus [9]): 27
20 | 884 |  | CCN(CC)C(=O)/C=C(\C)c1ccc(OC(C)c2ccccc2)c(C(=O)O)c1 (stereo not drawn) | 
21 | 50 | 9.1 | CCN(CC)C(=O)/C=C(\C)c1ccc(OC(C)c2ccccc2)c(OCC(=O)O)c1 (stereo not drawn) | Punch weight/MPO activity (Mus musculus [19]): <50; Punch weight/MPO activity (Mus musculus [20]): <56; Punch weight/MPO activity (Mus musculus [21]): <41; Punch weight/MPO activity (Mus musculus [22]): <27
22 | 420 |  | CCN(CC)C(=O)/C=C(\C)c1ccc(OC(C)c2ccccc2)c(O)c1 (stereo not drawn) | 
23 | 64 | 5.2 | CCN(CC)C(=O)/C=C(\C)c1ccc(OC(c2ccccc2)c2ccccc2)c(OCC(=O)O)c1 | Punch weight/MPO activity (Mus musculus [23]): 14
24 | 84 | 11.2 | CCN(CC)C(=O)/C=C(\C)c1cc(OCC(=O)O)cc(OC(C)c2ccccc2)c1 (stereo not drawn) | 
25 | 119 | 27 | CCN(CC)C(=O)/C=C(\C)c1ccc(OCc2ccccc2F)c(OCC(=O)O)c1 | Punch weight/MPO activity (Mus musculus [25]): <19
26 | 182 | 82 | CCN(CC)C(=O)/C=C(\C)c1ccc(OCc2ccccc2)c(OCC(=O)O)c1 | 
27 | 2225 |  | CCN(CC)C(=O)/C=C(\C)c1ccc(OC(C)c2ccccc2)cc1OCC(=O)O (stereo not drawn) | 
28 | 216 |  | CCN(CC)C(=O)/C=C(\C)c1ccc(OC(C)c2ccccc2)c(OCCCC(=O)O)c1 (stereo not drawn) | 
29 | 744 |  | CCN(CC)C(=O)/C=C(\C)c1ccc(OC(C)c2ccccc2)cc1 (stereo not drawn) | 
30 | 536 |  | CCN(CC)C(=O)/C=C(\C)c1ccc(O[C@H](C)c2ccccc2)c(CC(=O)O)c1 | 
31 | 39 |  | CCN(CC)C(=O)/C=C(\C)c1ccc(O[C@@H](C)c2ccccc2)c(CC(=O)O)c1 | 
32 | 48 |  | CCN(CC)C(=O)/C=C(\C)c1ccc(OC(C)c2ccccc2)c(CCC(=O)O)c1 (stereo not drawn) | Ki [26]: 9.5 nM
33 | 81 | 9.5 | CCN(CC)C(=O)/C=C(\C)c1ccc(OC(C)c2ccccc2)c(CC(=O)O)c1 (stereo not drawn) | Punch weight/MPO activity (Mus musculus [27]): <41; Punch weight/MPO activity (Mus musculus [28]): <55; Punch weight/MPO activity (Mus musculus [29]): <29
